# Results gathered from unrelated publications.
# Each line is one published result; the experiments were not run side by side.
# Target: Kappa-type opioid receptor (OPRK1, Homo sapiens, UniProt P41145)
SMILES,read-out,technique,setting,measurement,value
COc1ccc(C(=O)Nc2ccccc2CCC2CCCCN2C)cc1 (stereo not shown),ligand displacement,radioligand,,IC50,3600 nM
C[C@H]1[C@H]2Cc3ccc(O)cc3[C@]1(C)CCN2CC1CC1,cell-free assay,,,Ki,0.95 nM
Cc1cc(O)cc(C)c1C[C@H](N)C(=O)N1CCc2ccc(Cc3ccc(N)cc3)cc2C1,ligand displacement,radioligand,cell membranes,Ki,91 nM
COC(=O)/C=C/C(=O)N[C@@H]1CC[C@@]2(O)[C@H]3Cc4ccc(O)c5c4[C@@]2(CCN3CC2CC2)[C@H]1O5,ligand displacement,radioligand,cell membranes,IC50,7.78 nM
Cc1cc(O)cc(C)c1C[C@H](N)C(=O)N[C@H](C)C(=O)NCC(=O)N[C@@H](Cc1ccc(Cl)cc1)C(=O)N(C)CCC[C@@]1(c2ccc(F)cc2)OCc2cc(C#N)ccc21,cell-free assay,,,Ki,37 nM
COc1ncccc1-c1cnn2ccc(N3CCN(C(=O)OC(C)C)CC3)nc12,cell-free assay,,,IC50,> 30000 nM
Cc1ccccc1Cc1ccc2c(c1)CN(C(=O)[C@@H](N)Cc1c(C)cc(O)cc1C)CC2,ligand displacement,radioligand,cell membranes,Ki,1.2 nM
Cc1cc(O)cc(C)c1C[C@H](N)C(=O)N1Cc2ccccc2CC1C(=O)NCC(=O)NC(Cc1ccc(Cl)cc1)C(=O)N(C)CCC[C@@]1(c2ccc(F)cc2)OCc2cc(C#N)ccc21 (stereo in doubt),cell-free assay,,,Ki,91 nM
CN[C@]1(c2ccccc2Cl)CCCCC1=O,ligand displacement,radioligand,,IC50,13000 nM
CC(CCc1ccc(O)cc1)NCCc1ccc(O)c(O)c1 (stereo not shown),ligand displacement,radioligand,,IC50,5300 nM
CCCO[C@@]12Cc3cc(-c4ccccc4)cnc3[C@@H]3Oc4c(O)ccc5c4[C@@]31CCN(CC1CC1)[C@@H]2C5,cell-free assay,,,Ki,252 nM
Cc1cc(O)cc(C)c1C[C@H](N)C(=O)N1CCc2ccc(Cc3cccc([N+](=O)[O-])c3)cc2C1,ligand displacement,radioligand,cell membranes,Ki,2.5 nM
COC(=O)C(c1ccccc1)C1CCCCN1 (stereo not shown),ligand displacement,radioligand,,IC50,6900 nM
